Test results taken from ChEMBL document CHEMBL1148197, “Three new manzamine alkaloids from a common Indonesian sponge and their activity against infectious and tropical parasitic diseases” (J Nat Prod, 2004).
In brackets after ≈: the same amount, converted by molar mass. Activity calls are given as the source filed them. The calls are words filed in the database; no cut-off is given here.

What was measured:
[1] = system: Mycobacterium tuberculosis; assay: Antitubercular activity against Mycobacterium tuberculosis H37Rv; type: functional
Staphylococcus aureus [2] = assay: Antibacterial activity against methicillin-resistant Staphylococcus aureus; type: functional, organism-based
Leishmania donovani [3] = assay: Antileishmanial activity against Leishmania donovani; type: functional, organism-based
Plasmodium falciparum [4] = assay: Antimalarial activity against chloroquine-resistant Plasmodium falciparum W2; type: functional, organism-based
Vero [5] = assay: Cytotoxicity against african green monkey Vero cells at 4.7 ug/mL; type: cell-based; conditions: chlorocebus sabaeus
Plasmodium falciparum [6] = assay: Antimalarial activity against Plasmodium falciparum D6; type: functional, organism-based
Staphylococcus aureus [7] = assay: Antimicrobial activity against Staphylococcus aureus; type: functional, organism-based
[8] = system: Mycobacterium intracellulare; assay: Antibacterial activity against Mycobacterium intracellular; type: functional, organism-based
[9] = system: Human immunodeficiency virus 1; assay: Antiviral activity against HIV1 infected in human PBMCs; type: functional, organism-based
Cryptococcus neoformans = assay: […] activity against Cryptococcus neoformans; type: functional, organism-based
Vero [10] = assay: Cytotoxicity against african green monkey Vero cells; type: cell-based; conditions: chlorocebus sabaeus
Procedure, shortened: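 Vero (African green monkey kidney) cell cytotoxicity, reported in µg/mL. Compounds without cytotoxicity were scored at a tested concentration of 4.7 µg/mL.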

Plasmodium falciparum [11] = assay: Antimalarial activity against Plasmodium falciparum D6 at 5 ug/mL; type: functional, organism-based
Plasmodium falciparum [12] = assay: Antimalarial activity against chloroquine-resistant Plasmodium falciparum W2 at 5 ug/mL; type: functional, organism-based
Leishmania donovani [13] = assay: Antileishmanial activity against Leishmania donovani at 5 ug/mL; type: functional, organism-based

In the case of `O[C@@H]1CCCN2CC[C@@H]1O[C@@]13CC[C@@H](OC[C@]45CN6CCCC/C=C\CC[C@](O)(C=C(c7nccc8c7[nH]c7ccccc78)[C@@H]4CC6)[C@H]25)[C@@H](O)CCN1[C@@H]1[C@]2(CN4CCCC/C=C\CC[C@]1(O)C=C(c1nccc5c1[nH]c1ccccc15)[C@@H]2CC4)C3` [NEO-KAULUAMINE], the MIC [1] is reported as 2 µg/mL (≈ 1.72 µM), the Activity (Staphylococcus aureus [2]) is reported as “inactive” and the IC50 (Leishmania donovani [3]) is reported as 4.2 µg/mL (≈ 3.61 µM). For the same compound, the IC90 (Leishmania donovani [3]) was 8.2 µg/mL (≈ 7.05 µM), the IC50 (Plasmodium falciparum [4]) was 2.8 µg/mL (≈ 2.41 µM) and the Activity (Vero [5]) was “Non-toxic”. For the same compound, the IC50 (Plasmodium falciparum [6]) was 1.7 µg/mL (≈ 1.46 µM), the Activity (Staphylococcus aureus [7]) was “inactive” and the IC50 [8] was 3 µg/mL (≈ 2.58 µM). It also gave an EC50 [9] of 2.3 µM and an IC50 (Cryptococcus neoformans) of 3 µg/mL (≈ 2.58 µM).

In the case of `Oc1ccc2[nH]c3c(C4=C[C@@]5(O)CC/C=C\CCCCN6CC[C@@H]4[C@@]4(C6)C[C@@]67CC[C@@H](CCCN6[C@H]45)O7)nccc3c2c1` [MANZAMINE X], the IC50 (Staphylococcus aureus [2]) is reported as 0.75 µg/mL (≈ 1.29 µM), the Activity (Vero [5]) is reported as “Non-toxic” and the IC50 (Staphylococcus aureus [7]) is reported as 1 µg/mL (≈ 1.72 µM). It also gave an IC50 [8] of 1.5 µg/mL (≈ 2.58 µM), an EC50 [9] of 2.3 µM and an IC50 (Cryptococcus neoformans) of 3 µg/mL (≈ 5.17 µM).

In the case of `Oc1cccc2c1[nH]c1c(C3=C[C@@]4(O)CC/C=C\CCCCN5CC[C@@H]3[C@]3(CC6/C=C\CCCCN6[C@H]34)C5)nccc12` (stereo partly specified), the IC90 (Leishmania donovani [3]) is reported as 11 µg/mL (≈ 19.5 µM), the Activity (Vero [10]) is reported as 1.1 µg/mL and the EC50 [9] is reported as 0.59 µM.

For `O=C1CCCN2[C@@H](CC1)C[C@]13CN4CCCC/C=C\CC[C@](O)(C=C(c5nccc6c5[nH]c5c(O)cccc56)C1CC4)[C@H]23` (stereo partly specified) [MANZAMINE F], the Activity (Staphylococcus aureus [2]) was “inactive”, the IC90 (Leishmania donovani [3]) was 7 µg/mL (≈ 12.1 µM) and the Activity (Vero [5]) was “Non-toxic”. The Activity (Staphylococcus aureus [7]) was “inactive” and the EC50 [9] was 7.3 µM.

Work on `O[C@]12C=C(c3nccc4c3[nH]c3ccccc34)[C@@H]3CCN(CCCC/C=C\CC1)C[C@@]31C[C@@H]3/C=C\CCCCN3[C@H]12` [MANZAMINE A] yielded an IC90 (Leishmania donovani [3]) of 1.8 µg/mL (≈ 3.28 µM), an Activity (Vero [10]) of 1.2 µg/mL and an EC50 [9] of 4.2 µM.

With `O=C1CCCN2[C@@H]3[C@@]45CN6CCCC/C=C\CC[C@@]3(C=C(c3nccc7c3[nH]c3ccccc37)[C@@H]4CC6)O[C@]2(CC1)C5` the Activity (Staphylococcus aureus [2]) was “inactive”, the Activity (Plasmodium falciparum [11]) was “inactive” and the IC50 (Plasmodium falciparum [4]) was 3.7 µg/mL (≈ 6.57 µM). For the same compound, the Activity (Vero [5]) was “Non-toxic”, the Activity (Plasmodium falciparum [12]) was “inactive” and the Activity (Leishmania donovani [13]) was “inactive”. The IC50 (Plasmodium falciparum [6]) was 1.6 µg/mL (≈ 2.84 µM), the Activity (Staphylococcus aureus [7]) was “inactive” and the Activity [8] was “inactive”. The Activity (Cryptococcus neoformans) was “inactive”.

`OC1=C[C@@]2(O)CC/C=C\CCCCN3CC[C@@H]1[C@]1(C[C@@H]4/C=C\CCCCN4[C@H]12)C3` [IRCINOL A] showed an MIC [1] of 1.9 µg/mL (≈ 4.77 µM), an IC50 (Staphylococcus aureus [2]) of 30 µg/mL (≈ 75.3 µM) and an IC90 (Leishmania donovani [3]) of 0.7 µg/mL (≈ 1.76 µM). For the same compound, the IC50 (Plasmodium falciparum [4]) was 3.1 µg/mL (≈ 7.78 µM), the Activity (Vero [5]) was “Non-toxic” and the IC50 (Plasmodium falciparum [6]) was 2.4 µg/mL (≈ 6.02 µM). For the same compound, the Activity (Staphylococcus aureus [7]) was “inactive”, the IC50 [8] was 50 µg/mL (≈ 125 µM) and the EC50 [9] was 4.3 µM. For the same compound, the Activity (Cryptococcus neoformans) was “inactive”.

`O=CC1=C[C@@]2(O)CC/C=C\CCCCN3CC[C@@H]1[C@]1(C[C@@H]4/C=C\CCCCN4[C@H]12)C3` [IRCINAL] was tested, and the MIC [1] was 30.2 µg/mL (≈ 73.6 µM), the Activity (Staphylococcus aureus [2]) was “inactive” and the IC50 (Leishmania donovani [3]) was 4.6 µg/mL (≈ 11.2 µM). For the same compound, the IC90 (Leishmania donovani [3]) was 8.5 µg/mL (≈ 20.7 µM), the Activity (Plasmodium falciparum [11]) was “inactive” and the Activity (Vero [5]) was “Non-toxic”. The Activity (Plasmodium falciparum [12]) was “inactive”, the Activity (Staphylococcus aureus [7]) was “inactive” and the IC50 [8] was 50 µg/mL (≈ 122 µM). For the same compound, the EC50 [9] was 6.8 µM and the Activity (Cryptococcus neoformans) was “inactive”.

With `O=C1CCCN2[C@@H](CC1)C[C@]13CN4CCCC/C=C\CC[C@](O)(C=C(c5nccc6c5[nH]c5ccc(O)cc56)[C@@H]1CC4)[C@H]23` the Activity (Vero [10]) was 4.3 µg/mL.

`O=C1CCCN2[C@@H](CC1)C[C@]13CN4CCCC/C=C\CC[C@](O)(C=C(c5nccc6c5[nH]c5ccccc56)C1CC4)[C@H]23` (stereo partly specified) [MANZAMINE E] was tested, and the Activity (Staphylococcus aureus [2]) was “inactive”, the IC90 (Leishmania donovani [3]) was 6.8 µg/mL (≈ 12 µM) and the Activity (Vero [5]) was “Non-toxic”. For the same compound, the Activity (Staphylococcus aureus [7]) was “inactive”, the EC50 [9] was 13.1 µM and the Activity (Cryptococcus neoformans) was “inactive”.

With `[O-][N+]1=C(C2=C[C@@]3(O)CC/C=C\CCCCN4CC[C@@H]2[C@]2(CC5/C=C\CCCCN5[C@H]23)C4)c2[nH]c3ccccc3c2CC1` (stereo partly specified) the Activity (Staphylococcus aureus [2]) was “inactive”, the Activity (Vero [5]) was “Non-toxic” and the Activity (Staphylococcus aureus [7]) was “inactive”. For the same compound, the Activity [8] was “inactive”, the Activity [9] was “inactive” and the Activity (Cryptococcus neoformans) was “inactive”.

Work on `CO[C@H]1/C=C/O[C@@]2(C)Oc3c(C)c(O)c4c(O)c(c(/C=N/N5CCN(C)CC5)c(O)c4c3C2=O)NC(=O)/C(C)=C\C=C\[C@H](C)[C@H](O)[C@@H](C)[C@@H](O)[C@@H](C)[C@H](OC(C)=O)[C@@H]1C` [RIFAMPIN] yielded an MIC [1] of 0.5 µg/mL (≈ 0.608 µM).

`[O-][n+]1ccc2c([nH]c3ccccc32)c1C1=C[C@@]2(O)CC/C=C\CCCCN3CC[C@@H]1[C@]1(C[C@@H]4/C=C\CCCCN4[C@H]12)C3` showed an MIC [1] of 3.9 µg/mL (≈ 6.91 µM), an IC50 (Staphylococcus aureus [2]) of 0.4 µg/mL (≈ 0.708 µM) and an IC50 (Leishmania donovani [3]) of 1.1 µg/mL (≈ 1.95 µM). The IC90 (Leishmania donovani [3]) was 3.8 µg/mL (≈ 6.73 µM), the Activity (Vero [10]) was 4.2 µg/mL and the IC50 (Plasmodium falciparum [4]) was 0.013 µg/mL (≈ 0.023 µM). For the same compound, the IC50 (Plasmodium falciparum [6]) was 0.011 µg/mL (≈ 0.0195 µM), the IC50 (Staphylococcus aureus [7]) was 0.5 µg/mL (≈ 0.885 µM) and the IC50 [8] was 0.2 µg/mL (≈ 0.354 µM). The IC50 (Cryptococcus neoformans) was 1 µg/mL (≈ 1.77 µM).

`O[C@]12C=C(c3nccc4c3[nH]c3ccccc34)[C@@H]3CCN(CCCC/C=C\CC1)C[C@@]31CC/C=C\CCCCN[C@H]12` [MANZAMINE J] was tested, and the MIC [1] was 1.7 µg/mL (≈ 3.09 µM), the Activity (Staphylococcus aureus [2]) was “inactive” and the IC50 (Leishmania donovani [3]) was 25 µg/mL (≈ 45.4 µM). The IC90 (Leishmania donovani [3]) was 45 µg/mL (≈ 81.7 µM), the IC50 (Plasmodium falciparum [4]) was 0.75 µg/mL (≈ 1.36 µM) and the Activity (Vero [5]) was “Non-toxic”. The IC50 (Plasmodium falciparum [6]) was 1.3 µg/mL (≈ 2.36 µM), the Activity (Staphylococcus aureus [7]) was “inactive” and the IC50 [8] was 15 µg/mL (≈ 27.2 µM). The Activity (Cryptococcus neoformans) was “inactive”.

Work on `O[C@]12C=C(c3nccc4c3[nH]c3ccccc34)C3CCN(CCCC/C=C\CC1)C[C@@]31C[C@]34CC[C@H](CCCN3[C@H]12)O4` (stereo partly specified) [6-Deoxymanzamine X] yielded an MIC [1] of 1.8 µg/mL (≈ 3.19 µM), an IC50 (Staphylococcus aureus [2]) of 1.5 µg/mL (≈ 2.66 µM) and an Activity (Vero [10]) of 4.7 µg/mL. The IC50 (Staphylococcus aureus [7]) was 1.5 µg/mL (≈ 2.66 µM), the IC50 [8] was 6.25 µg/mL (≈ 11.1 µM) and the IC50 (Cryptococcus neoformans) was 2 µg/mL (≈ 3.54 µM).

`N=C(N)c1ccc(OCCCCCOc2ccc(C(=N)N)cc2)cc1` [PENTAMIDINE] was tested, and the IC90 (Leishmania donovani [3]) was 10 µg/mL (≈ 29.4 µM).

In the case of `C[C@@H]1[C@H](O)[C@@H](C)/C=C/C=C/C=C/C=C/C=C/C=C/C=C/[C@H](O[C@@H]2O[C@H](C)[C@@H](O)[C@H](N)[C@@H]2O)C[C@@H]2O[C@](O)(C[C@@H](O)C[C@@H](O)[C@H](O)CC[C@@H](O)C[C@@H](O)CC(=O)O[C@H]1C)C[C@H](O)[C@H]2C(=O)O` [AMPHOTERICIN B], the IC90 (Leishmania donovani [3]) is reported as 0.15 µg/mL (≈ 0.162 µM).
